Measured values taken from ChEMBL document CHEMBL1938258, “Discovery and molecular docking of quinolyl-thienyl chalcones as anti-angiogenic agents targeting VEGFR-2 tyrosine kinase” (Bioorg Med Chem Lett, 2012).

What was measured:
[1] = biological target: Vascular endothelial growth factor receptor 2 (Homo sapiens, UniProt P35968); assay: Inhibition of VEGFR-2 after 1 hr by fluorescence polarization assay
In short: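 VEGFR kinase protein in a fluorescence polarization tyrosine kinase kit. Buffer was 20 mM HEPES pH 7.4, 5 mM MgCl2, 2 mM MnCl2, Na3VO4, ATP, 200 ng/mL enzyme and 1 ng/mL poly(Glu,Tyr) 4:1. After 1 h the reaction was stopped with 6 mM EDTA. Anti-phosphotyrosine antibody and PTK green tracer were added, and FP was read after 30 min at room temperature.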

[2] = tested on: HUVEC; assay: Antiangiogenic activity against VEGF-stimulated HUVEC cells after 72 hrs by BrdU method; assay type: functional, cell-based; settings: Homo sapiens
In short: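 HUVEC grown overnight at 37 °C, 5% CO2 in 5% FBS medium on type 1 collagen-coated plates. Medium replaced by serum-free medium with graded inhibitor concentrations, then VEGF (10 ng/ml) added 30 min later. Cells incubated a further 72 h, with BrdU present for the last 18–24 h. IC50 taken as K from the fit y = Vmax(1 − x/(K+x)).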

Chain of Vascular endothelial growth factor receptor 2 (P35968 whole entry): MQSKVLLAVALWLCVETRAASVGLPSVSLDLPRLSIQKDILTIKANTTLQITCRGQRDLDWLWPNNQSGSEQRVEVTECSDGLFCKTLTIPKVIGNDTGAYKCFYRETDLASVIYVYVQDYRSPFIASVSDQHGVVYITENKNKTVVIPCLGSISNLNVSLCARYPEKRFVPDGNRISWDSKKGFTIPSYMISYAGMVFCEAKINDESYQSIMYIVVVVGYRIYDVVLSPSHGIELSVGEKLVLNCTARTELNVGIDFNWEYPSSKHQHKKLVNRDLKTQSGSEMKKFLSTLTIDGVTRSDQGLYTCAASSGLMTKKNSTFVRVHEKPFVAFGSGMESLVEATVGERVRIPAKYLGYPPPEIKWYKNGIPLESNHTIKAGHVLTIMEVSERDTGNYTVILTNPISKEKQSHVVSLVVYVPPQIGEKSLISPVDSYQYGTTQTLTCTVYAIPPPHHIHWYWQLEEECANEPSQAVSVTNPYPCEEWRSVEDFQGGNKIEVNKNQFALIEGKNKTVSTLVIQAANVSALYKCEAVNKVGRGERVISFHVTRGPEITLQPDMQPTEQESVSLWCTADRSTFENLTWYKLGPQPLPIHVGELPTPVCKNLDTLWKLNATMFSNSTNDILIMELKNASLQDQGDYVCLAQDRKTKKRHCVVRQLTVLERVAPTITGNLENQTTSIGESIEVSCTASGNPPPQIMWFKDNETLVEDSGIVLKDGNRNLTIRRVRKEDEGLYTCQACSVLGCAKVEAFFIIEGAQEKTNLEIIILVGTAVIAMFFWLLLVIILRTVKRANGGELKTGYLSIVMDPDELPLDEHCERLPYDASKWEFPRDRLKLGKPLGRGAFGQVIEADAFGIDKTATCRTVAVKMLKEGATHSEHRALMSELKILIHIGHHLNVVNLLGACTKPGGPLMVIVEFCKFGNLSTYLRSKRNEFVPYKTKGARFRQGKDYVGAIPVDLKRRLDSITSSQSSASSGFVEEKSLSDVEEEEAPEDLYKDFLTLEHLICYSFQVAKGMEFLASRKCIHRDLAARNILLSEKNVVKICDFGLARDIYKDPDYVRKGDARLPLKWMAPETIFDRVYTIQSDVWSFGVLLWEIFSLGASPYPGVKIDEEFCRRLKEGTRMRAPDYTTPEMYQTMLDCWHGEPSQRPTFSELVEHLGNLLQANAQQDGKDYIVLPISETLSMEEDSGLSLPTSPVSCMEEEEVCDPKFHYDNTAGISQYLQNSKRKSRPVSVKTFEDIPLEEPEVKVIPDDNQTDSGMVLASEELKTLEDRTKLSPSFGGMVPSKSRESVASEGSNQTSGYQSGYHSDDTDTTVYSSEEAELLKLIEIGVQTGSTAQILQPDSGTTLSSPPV

SMILES	IC50 [1] [nM]	IC50 [2] [nM]
Cc1ccc2nc(Cl)c(/C=C/C(=O)c3cc(Cl)sc3Cl)cc2c1	81.4	26.2
Cc1ccc2nc(Cl)c(/C=C/C(=O)c3ccc(I)s3)cc2c1	154	129
Cc1cccc2cc(/C=C/C(=O)c3ccsc3)c(Cl)nc12	389	291
Cc1cc(C(=O)/C=C/c2cc3cccc(C)c3nc2Cl)c(C)s1	> 1000	–
Cc1ccc2nc(Cl)c(/C=C/C(=O)c3ccc(Cl)s3)cc2c1	107	59.4
Cc1ccc2cc(/C=C/C(=O)c3sccc3Cl)c(Cl)nc2c1	82.7	34
Cc1cccc2cc(/C=C/C(=O)c3ccc(Cl)s3)c(Cl)nc12	189	116
Cc1ccc2cc(/C=C/C(=O)c3sccc3C)c(Cl)nc2c1	157	124
Cc1ccc(C(=O)/C=C/c2cc3cccc(C)c3nc2Cl)s1	262	145
Cc1cccc2cc(/C=C/C(=O)c3ccc(I)s3)c(Cl)nc12	482	284
Cc1ccc2cc(/C=C/C(=O)c3ccc(Br)s3)c(Cl)nc2c1	104	83.6
Cc1ccc2nc(Cl)c(/C=C/C(=O)c3sccc3Br)cc2c1	129	61.9
Cc1ccc2cc(/C=C/C(=O)c3cc(Cl)sc3Cl)c(Cl)nc2c1	73.4	21.8
Cc1ccc2cc(/C=C/C(=O)c3cc(C)sc3C)c(Cl)nc2c1	561	294
Cc1ccc2nc(Cl)c(/C=C/C(=O)c3ccc(C)s3)cc2c1	176	128
Cc1ccc2nc(Cl)c(/C=C/C(=O)c3sccc3C)cc2c1	185	127
Cc1ccc2cc(/C=C/C(=O)c3sccc3Br)c(Cl)nc2c1	112	61.9

SMILES	IC50 [1] [nM]	IC50 [2] [nM]
Cc1ccc2cc(/C=C/C(=O)c3ccsc3)c(Cl)nc2c1	208	107
Cc1ccc2nc(Cl)c(/C=C/C(=O)c3ccc(Br)s3)cc2c1	113	88.4
Cc1csc(C(=O)/C=C/c2cc3ccc(C)cc3nc2Cl)c1	139	98.9
Cc1csc(C(=O)/C=C/c2cc3cccc(C)c3nc2Cl)c1	233	153
Cc1cccc2cc(/C=C/C(=O)c3ccc(Br)s3)c(Cl)nc12	367	243
Cc1ccc2cc(/C=C/C(=O)c3ccc(Cl)s3)c(Cl)nc2c1	92.2	49.5
Cc1csc(C(=O)/C=C/c2cc3cc(C)ccc3nc2Cl)c1	169	106
Cc1ccc2cc(/C=C/C(=O)c3ccc(I)s3)c(Cl)nc2c1	148	135
Cc1ccsc1C(=O)/C=C/c1cc2cccc(C)c2nc1Cl	267	189
Cc1cccc2cc(/C=C/C(=O)c3sccc3Br)c(Cl)nc12	313	187
Cc1ccc2nc(Cl)c(/C=C/C(=O)c3cc(C)sc3C)cc2c1	453	229
Cc1ccc2nc(Cl)c(/C=C/C(=O)c3sccc3Cl)cc2c1	87.1	37.5
Cc1cccc2cc(/C=C/C(=O)c3sccc3Cl)c(Cl)nc12	130	91.5
Cc1ccc2cc(/C=C/C(=O)c3ccc(C)s3)c(Cl)nc2c1	130	102
Cc1cccc2cc(/C=C/C(=O)c3cc(Cl)sc3Cl)c(Cl)nc12	358	295
Cc1ccc2nc(Cl)c(/C=C/C(=O)c3ccsc3)cc2c1	287	107
